Assay results published in ChEMBL document CHEMBL4385599, “Neutral sphingomyelinase 2 inhibitors based on the 4-(1H-imidazol-2-yl)-2,6-dialkoxyphenol scaffold” (Eur J Med Chem, 2019).
pIC50: −log10 of the molar value.

Legend:
[1] = Metabolic stability in mouse liver microsomes assessed as parent compound remaining in presence of UDPGA at 5 uM measured after 1 hr by LC/MS/MS method; format: ADME, Microsome
Method in brief: (§1)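 Glucuronidation: compound in 50 mM Tris-HCl pH 7.5 with microsomes 0.5 mg/mL, 8 mM MgCl2, 25 μg/mL alamethicin, preincubated at 37 °C; started with UDPGA 2 mM final, triplicate; 60 min; quenched with cold acetonitrile plus internal standard; parent remaining by LC/MS/MS; cofactor-free controls.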

[2] = Metabolic stability in human liver microsomes assessed as parent compound remaining at 5 uM in presence of NADPH regenerating system measured after 1 hr by LC/MS/MS method; format: ADME, Microsome
[3] = Ratio of drug level of test compound to drug level of DPTIP in CD-1 mouse brain at 10 mg/kg, po measured after 2 hrs by UPLC and LC-MS/MS analysis; format: ADME, organism-based; conditions: in vivo
Method in brief: (§2)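 Male CD-1 mice (25–30 g), single oral gavage 10 mg/kg in 5% DMSO, 5% polysorbate 80, 90% saline; 3 mice per time point, sacrificed at 0.5 and 2 h. Cardiac blood into heparin, plasma by centrifugation; brains flash frozen. Acetonitrile extraction with losartan internal standard; quantified by UPLC–LC-MS/MS against calibration curves in naïve plasma/brain matrix.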

[4] = organism: Homo sapiens; test: Selectivity index, ratio of IC50 for alkaline phosphatase (unknown origin) to IC50 for Inhibition of human recombinant nSMase expressed in HEK293 cells; format: cell-based
[5] = Ratio of drug level in brain to plasma in CD-1 mouse at 10 mg/kg, po measured after 2 hrs by UPLC and LC-MS/MS analysis; format: ADME, organism-based; method in brief: as §2
[6] = Metabolic stability in mouse liver microsomes assessed as parent compound remaining at 5 uM in presence of NADPH regenerating system measured after 1 hr by LC/MS/MS method; format: ADME, Microsome
[7] = Ratio of drug level of test compound to drug level of DPTIP in CD-1 mouse plasma at 10 mg/kg, po measured after 0.5 hrs by UPLC and LC-MS/MS analysis; format: ADME, organism-based; conditions: in vivo; method in brief: as §2
[8] = organism: Homo sapiens; test: Selectivity index, ratio of IC50 for choline oxidase (unknown origin) to IC50 for Inhibition of human recombinant nSMase expressed in HEK293 cells; format: cell-based
[9] = Selectivity index, ratio of IC50 for horseradish peroxidase to IC50 for Inhibition of human recombinant nSMase expressed in HEK293 cells; format: cell-based
[10] = Ratio of drug level of test compound to drug level of DPTIP in CD-1 mouse plasma at 10 mg/kg, po measured after 2 hrs by UPLC and LC-MS/MS analysis; format: ADME, organism-based; conditions: in vivo; method in brief: as §2
[11] = Metabolic stability in human liver microsomes assessed as parent compound remaining in presence of UDPGA at 5 uM measured after 1 hr by LC/MS/MS method; format: ADME, Microsome; method in brief: as §1
[12] = Drug metabolism in CD-1 mouse assessed as (2S,3S,4S,5R,6S)-6-(4-(4,5-diisopropyl-1H-imidazol-2-yl)-2,6-dimethoxyphenoxy)-3,4,5-trihydroxytetrahydro-2H-pyran-2-carboxylic acid at 10 mg/kg, po measured after 2 hrs by UPLC and LC-MS/MS analysis; format: ADME, organism-based; conditions: in vivo
[13] = molecular target: T1, Sphingomyelin phosphodiesterase 3 (Homo sapiens, UniProt Q9NY59); test: Inhibition of human recombinant nSMase expressed in HEK293 cells using sphingomyelin as substrate by alkaline phosphatase, choline oxidase and horseradish peroxidase dependent H2O2 detection based fluorescence coupled assay
T1 sequence (Q9NY59 whole entry): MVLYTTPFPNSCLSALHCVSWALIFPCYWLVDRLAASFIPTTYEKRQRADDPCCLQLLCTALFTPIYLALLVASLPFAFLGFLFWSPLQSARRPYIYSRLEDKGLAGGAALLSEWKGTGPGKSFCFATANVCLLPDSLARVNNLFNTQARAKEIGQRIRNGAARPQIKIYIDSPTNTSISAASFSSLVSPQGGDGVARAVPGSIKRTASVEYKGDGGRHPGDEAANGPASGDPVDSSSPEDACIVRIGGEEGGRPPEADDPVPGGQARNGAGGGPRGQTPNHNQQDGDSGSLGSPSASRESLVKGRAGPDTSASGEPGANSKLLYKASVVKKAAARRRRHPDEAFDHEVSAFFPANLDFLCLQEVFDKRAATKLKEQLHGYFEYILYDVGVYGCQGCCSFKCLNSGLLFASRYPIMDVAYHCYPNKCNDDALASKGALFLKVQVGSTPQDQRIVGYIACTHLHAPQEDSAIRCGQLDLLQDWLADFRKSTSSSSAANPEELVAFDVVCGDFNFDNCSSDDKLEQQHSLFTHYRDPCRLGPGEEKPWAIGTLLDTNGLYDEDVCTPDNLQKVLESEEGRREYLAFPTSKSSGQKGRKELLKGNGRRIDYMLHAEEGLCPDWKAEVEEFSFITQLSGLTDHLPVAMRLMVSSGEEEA
Method in brief: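 Fluorescence-based coupled assay with human recombinant nSMase2, alkaline phosphatase and choline oxidase; IC50 values are mean ± SD of at least three experiments.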

Compound: COc1cc(-c2nc(C(C)C)c(C(C)C)[nH]2)cc(OC)c1O
- Stability [1]: 14%
- Stability [2]: > 95%
- Ratio [3]: 3
- Ratio IC50 [4]: > 5
- BPR [5]: 9%
- Stability [6]: 82%
- Ratio [7]: 3
- Ratio IC50 [8]: > 5
- Ratio IC50 [9]: > 5
- Ratio [10]: 6
- Stability [11]: 32%
- Drug metabolism [12]: Metabolite_Detected
- pIC50 [13]: 7.05
